ChEMBL document CHEMBL3621143, “Discovery of BMS-641988, a Novel Androgen Receptor Antagonist for the Treatment of Prostate Cancer” (ACS Med Chem Lett, 2015)
pIC50: −log10 of the molar value.

Tests used:
Cytochrome P450 2B6 = molecular target: T1, Cytochrome P450 2B6 (Homo sapiens, UniProt P20813); assay: Inhibition of human CYP2B6; type: ADME
T1 sequence (P20813 whole entry): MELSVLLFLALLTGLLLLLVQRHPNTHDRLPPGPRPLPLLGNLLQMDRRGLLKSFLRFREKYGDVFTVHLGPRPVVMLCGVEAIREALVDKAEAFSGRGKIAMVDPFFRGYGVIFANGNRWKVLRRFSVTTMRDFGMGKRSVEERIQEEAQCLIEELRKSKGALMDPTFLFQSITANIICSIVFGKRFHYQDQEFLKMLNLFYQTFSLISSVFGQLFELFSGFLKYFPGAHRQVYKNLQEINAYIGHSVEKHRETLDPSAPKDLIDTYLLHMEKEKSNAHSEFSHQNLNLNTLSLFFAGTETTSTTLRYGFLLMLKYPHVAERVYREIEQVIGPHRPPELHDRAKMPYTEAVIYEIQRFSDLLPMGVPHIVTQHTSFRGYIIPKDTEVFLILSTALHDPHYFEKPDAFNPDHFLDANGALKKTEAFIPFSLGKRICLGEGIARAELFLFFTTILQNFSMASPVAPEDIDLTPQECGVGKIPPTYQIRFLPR

[1] = AUC (0 to infinity) in rat at 5 mg/kg, iv; type: ADME, organism-based; parameters: dose 5 mg/kg, route intravenous, time infinity; conditions: in vivo
Outline: (§1)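 Single IV and oral doses in mouse and rat (IV 5, PO 10 mg/kg) and dog (IV 1, PO 2 mg/kg). Half-life, clearance, AUC0-∞ (µM*h) and %F derived from the plasma profiles.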

[2] = Clearance in mouse at 5 mg/kg, iv and 10 mg/kg, po; type: ADME, organism-based; conditions: in vivo; outline: as §1

Compound: CCS(=O)(=O)N[C@@H]1C[C@]2(C)O[C@]1(C)[C@@H]1C(=O)N(c3ccc(C#N)c(C(F)(F)F)c3)C(=O)[C@@H]12
- pIC50 (Cytochrome P450 2B6): < 4.40
- AUC(0-inf) [1]: 31.7 µM·h
- clearance [2]: 4.5 mL/min/kg
